Laboratory results published in ChEMBL document CHEMBL4257446, “Synthesis and biological evaluation of chalcone-linked pyrazolo[1,5-a]pyrimidines as potential anticancer agents” (Medchemcomm, 2017).
The source made the active and inactive calls. The rule behind the calls is not given here.

Legend:
[1] = tested on: MDA-MB-231; assay: Antiproliferative activity against human MDA-MB-231 cells after 24 hrs by MTT assay; format: functional, cell-based; conditions: MDA-MB-231, 24 h
How it was run: (§1)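 Cells exposed to a range of compound concentrations; viability read by MTT assay. IC50 (concentration giving 50% growth inhibition) calculated and reported as mean ± S.D. of three independent experiments, each run in triplicate.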

[2] = tested on: HEK293; assay: Antiproliferative activity against HEK293 cells after 24 hrs by MTT assay; format: cell-based; conditions: Homo sapiens, HEK293, 24 h
[3] = tested on: DU-145; assay: Antiproliferative activity against human DU145 cells after 24 hrs by MTT assay; format: functional, cell-based; conditions: DU-145, 24 h; how it was run: as §1
[4] = tested on: A549; assay: Antiproliferative activity against human A549 cells after 24 hrs by MTT assay; format: functional, cell-based; conditions: A549, 24 h; how it was run: as §1
[5] = tested on: A549; assay: Induction of apoptosis in human A549 cells assessed as decrease in Bcl2 levels at 2 uM after 24 hrs by Western blot analysis; format: functional, cell-based
How it was run: (§2)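 A549 cells given 2 μM final concentration for 24 h. Total lysate probed by western blot for apoptosis-related proteins (Bax, p53, p21, caspase-3, Bcl2). Erlotinib served as positive control and untreated cells as negative control.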

[6] = tested on: HEK293; assay: Induction of apoptosis in HEK293 cells assessed as effect on Bax levels after 24 hrs by Western blot analysis; format: cell-based; conditions: human, hek293, 24 h
[7] = tested on: A549; assay: Induction of apoptosis in human A549 cells assessed as increase in p53 levels at 2 uM after 24 hrs by Western blot analysis; format: functional, cell-based; how it was run: as §2
[8] = tested on: HEK293; assay: Cell cycle arrest in HEK293 cells after 24 hrs by propidium iodide staining-based flow cytometric analysis; conditions: human, hek293, 24 h
[9] = tested on: A549; assay: Decrease in STAT3 protein expression in human A549 cells in STAT3 levels at 2 uM after 24 hrs by Western blot analysis; format: functional, cell-based
How it was run: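 A549 cells exposed at 2 μM final concentration and collected 24 h later. Total protein lysate extracted and immunoblotted with antibodies against the EGFR/STAT3 pathway proteins. Erlotinib-treated cells were the positive control and untreated cells the negative control.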

[10] = tested on: HEK293; assay: Induction of apoptosis in HEK293 cells assessed as effect on p53 levels after 24 hrs by Western blot analysis; format: cell-based; conditions: human, hek293, 24 h
[11] = tested on: A549; assay: Induction of apoptosis in human A549 cells assessed as decrease in pro-caspase-9 levels at 2 uM after 24 hrs by Western blot analysis; format: functional, cell-based
[12] = tested on: A549; assay: Induction of apoptosis in human A549 cells assessed as increase in Bax levels at 2 uM after 24 hrs by Western blot analysis; format: functional, cell-based; how it was run: as §2
[13] = tested on: HEK293; assay: Induction of apoptosis in HEK293 cells assessed as effect on Bcl2 levels after 24 hrs by Western blot analysis; format: cell-based; conditions: human, hek293, 24 h
[14] = tested on: A549; assay: Cell cycle arrest in human A549 cells assessed as accumulation of cells at G2/M phase at 2 uM after 24 hrs by propidium iodide staining-based flow cytometric analysis (reference value: 20.4%); format: functional
[15] = tested on: HEK293; assay: Induction of apoptosis in HEK293 cells assessed as effect on p21 levels after 24 hrs by Western blot analysis; format: cell-based; conditions: human, hek293, 24 h
[16] = tested on: A549; assay: Induction of apoptosis in human A549 cells assessed as increase in p21 levels at 2 uM after 24 hrs by Western blot analysis; format: functional, cell-based; how it was run: as §2

Row | SMILES | IC50 [1] [µM] | IC50 [2] [µM] | IC50 [3] [µM] | IC50 [4] [µM] | further results
1 | COc1ccc(/C=C/C(=O)c2cc(-c3ccc(OC)c(OC)c3)n3nc(-c4ccccc4)cc3n2)cc1 | 22 | 50.7 | 14.9 | 19.3 | 
2 | COc1ccc(-c2cc(/C=C/C(=O)c3ccc(Cl)cc3)nc3cc(-c4ccccc4)nn23)cc1OC | 17.1 | 44.1 | 21.3 | 15.4 | 
3 | COc1ccc(C(=O)/C=C/c2cc(-c3ccc(OC)cc3)n3nc(-c4ccccc4)cc3n2)cc1 | 6.3 | 36.1 | 8.5 | 2.9 | Activity [5]: Active; Activity [6]: Non-Toxic; Activity [7]: Active; Activity [8]: Non-Toxic; Activity [9]: Active; Activity [10]: Non-Toxic; Activity [11]: Active; Activity [12]: Active; Activity [13]: Non-Toxic; Activity [14]: 29.6%; Activity [15]: Non-Toxic; Activity [16]: Active
4 | COc1ccc(-c2cc(/C=C/C(=O)c3cc(OC)c(OC)c(OC)c3)nc3cc(-c4ccccc4)nn23)cc1OC | 4.7 | 35 | 8.3 | 7.2 | Activity [5]: Active; Activity [6]: Non-Toxic; Activity [7]: Active; Activity [8]: Non-Toxic; Activity [9]: Active; Activity [10]: Non-Toxic; Activity [11]: Active; Activity [12]: Active; Activity [13]: Non-Toxic; Activity [14]: 33.11%; Activity [15]: Non-Toxic; Activity [16]: Active
5 | COc1ccc(-c2cc(C(=O)/C=C/c3cc(OC)c(OC)c(OC)c3)nc3cc(-c4ccccc4)nn23)cc1OC | 16.7 | 46.8 | 14.7 | 15.4 | 
6 | COc1cc(-c2cc(/C=C/C(=O)c3ccc(C)c(C)c3)nc3cc(-c4ccccc4)nn23)cc(OC)c1OC | 13.5 | 72.5 | 15.4 | 10.6 | 
7 | COc1cc(-c2cc(C(=O)/C=C/c3ccccc3)nc3cc(-c4ccccc4)nn23)cc(OC)c1OC | 19.2 | 44.8 | 16.3 | 18 | 
8 | COc1ccc(-c2cc(C(=O)/C=C/c3ccc(Cl)cc3)nc3cc(-c4ccccc4)nn23)cc1OC | 23.7 | 39.1 | 22.4 | 22 | 
9 | COc1ccc(-c2cc(C(=O)/C=C/c3ccccc3)nc3cc(-c4ccccc4)nn23)cc1OC | 23.3 | 64.1 | 15.6 | 18.6 | 
10 | COc1cc(-c2cc(/C=C/C(=O)c3ccc(C)cc3)nc3cc(-c4ccccc4)nn23)cc(OC)c1OC | 23.9 | 50.4 | 27.1 | 19.4 | 
11 | COc1ccc(/C=C/C(=O)c2cc(-c3cc(OC)c(OC)c(OC)c3)n3nc(-c4ccccc4)cc3n2)cc1 | 16.5 | 46.6 | 16.9 | 21.2 | 
12 | COc1ccc(-c2cc(/C=C/C(=O)c3ccc(C)c(C)c3)nc3cc(-c4ccccc4)nn23)cc1OC | 11.5 | 46.2 | 12.1 | 9.3 | 
13 | COc1ccc(-c2cc(C(=O)/C=C/c3ccc(C)cc3)nc3cc(-c4ccccc4)nn23)cc1OC | 22.6 | 57.4 | 19.5 | 22.2 | 
14 | COc1ccc(C(=O)/C=C/c2cc(-c3ccc(OC)c(OC)c3)n3nc(-c4ccccc4)cc3n2)cc1 | 13.9 | 40 | 14.6 | 11.9 | 
15 | COc1ccc(/C=C/C(=O)c2cc(-c3cc(OC)c(OC)c(OC)c3)n3nc(-c4ccccc4)cc3n2)cc1OC | 14.2 | 41 | 15.3 | 20.5 | 
16 | COc1ccc(-c2cc(/C=C/C(=O)c3ccc(OC)c(OC)c3)nc3cc(-c4ccccc4)nn23)cc1 | 8.7 | 48.5 | 16.4 | 7.4 | 
17 | COc1ccc(-c2cc(/C=C/C(=O)c3ccc(C)cc3)nc3cc(-c4ccccc4)nn23)cc1OC | 19.8 | 62.6 | 26.8 | 17.2 | 
18 | COc1ccc(-c2cc(/C=C/C(=O)c3ccccc3)nc3cc(-c4ccccc4)nn23)cc1 | 9.9 | 53.2 | 13.7 | 8.6 | 
19 | COc1cc(-c2cc(C(=O)/C=C/c3ccc(C)cc3)nc3cc(-c4ccccc4)nn23)cc(OC)c1OC | 18.6 | 56.1 | 21.9 | 20 | 
20 | COc1ccc(C(=O)/C=C/c2cc(-c3cc(OC)c(OC)c(OC)c3)n3nc(-c4ccccc4)cc3n2)cc1 | 13.2 | 79.8 | 25.2 | 14.6 | 
21 | COc1ccc(-c2cc(/C=C/C(=O)c3ccccc3)nc3cc(-c4ccccc4)nn23)cc1OC | 11.8 | 51.2 | 10 | 10.7 | 
22 | COc1cc(/C=C/C(=O)c2cc(-c3cc(OC)c(OC)c(OC)c3)n3nc(-c4ccccc4)cc3n2)cc(OC)c1OC | 18.4 | 41 | 17.9 | 25.9 | 
23 | COc1ccc(C(=O)/C=C/c2cc(-c3cc(OC)c(OC)c(OC)c3)n3nc(-c4ccccc4)cc3n2)cc1OC | 18.3 | 81.7 | 29.9 | 17.8 | 
24 | C#Cc1cccc(Nc2ncnc3cc(OCCOC)c(OCCOC)cc23)c1 [ERLOTINIB] | 14.7 | 30.3 | 18.4 | 10.4 | Activity [8]: Non-Toxic; Activity [9]: inactive; Activity [14]: 24.5%
25 | COc1cc(-c2cc(/C=C/C(=O)c3ccccc3)nc3cc(-c4ccccc4)nn23)cc(OC)c1OC | 15.8 | ≥ 100 | 34.3 | 18.2 | 
26 | COc1cc(-c2cc(/C=C/C(=O)c3ccc(Cl)cc3)nc3cc(-c4ccccc4)nn23)cc(OC)c1OC | 32.5 | ≥ 100 | 29.3 | 15.5 | 
27 | COc1cc(-c2cc(C(=O)/C=C/c3ccc(Cl)cc3)nc3cc(-c4ccccc4)nn23)cc(OC)c1OC | 21.6 | 53.9 | 19.5 | 23.8 | 
28 | COc1cc(C(=O)/C=C/c2cc(-c3cc(OC)c(OC)c(OC)c3)n3nc(-c4ccccc4)cc3n2)cc(OC)c1OC | 24.3 | ≥ 100 | 34.9 | 20.5 | 
